Experiments:
[1] = organism: Homo sapiens; assay: Selectivity ratio, ratio of IC50 for probe binding to HER2 (unknown origin) to IC50 for probe binding to EGFR L858R mutant (unknown origin)
How it was run: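 Ratio of two IC50 values measured in the rabbit reticulocyte lysate competition binding assay: HER2 and EGFR L858R. Each IC50 comes from displacement of an active-site-dependent probe, read by luminescence, with a ten-point dose-response. Each IC50 is the average of triplicate experiments.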

[2] = target: Cytoplasmic tyrosine-protein kinase BMX (Homo sapiens) (UniProt P51813); assay: Inhibition of probe binding to BMX (unknown origin) using rabbit reticulate lysate system at 250 nM after 1 hr by luminescence assay relative to control
Chain of Cytoplasmic tyrosine-protein kinase BMX (Homo sapiens) (P51813 whole entry): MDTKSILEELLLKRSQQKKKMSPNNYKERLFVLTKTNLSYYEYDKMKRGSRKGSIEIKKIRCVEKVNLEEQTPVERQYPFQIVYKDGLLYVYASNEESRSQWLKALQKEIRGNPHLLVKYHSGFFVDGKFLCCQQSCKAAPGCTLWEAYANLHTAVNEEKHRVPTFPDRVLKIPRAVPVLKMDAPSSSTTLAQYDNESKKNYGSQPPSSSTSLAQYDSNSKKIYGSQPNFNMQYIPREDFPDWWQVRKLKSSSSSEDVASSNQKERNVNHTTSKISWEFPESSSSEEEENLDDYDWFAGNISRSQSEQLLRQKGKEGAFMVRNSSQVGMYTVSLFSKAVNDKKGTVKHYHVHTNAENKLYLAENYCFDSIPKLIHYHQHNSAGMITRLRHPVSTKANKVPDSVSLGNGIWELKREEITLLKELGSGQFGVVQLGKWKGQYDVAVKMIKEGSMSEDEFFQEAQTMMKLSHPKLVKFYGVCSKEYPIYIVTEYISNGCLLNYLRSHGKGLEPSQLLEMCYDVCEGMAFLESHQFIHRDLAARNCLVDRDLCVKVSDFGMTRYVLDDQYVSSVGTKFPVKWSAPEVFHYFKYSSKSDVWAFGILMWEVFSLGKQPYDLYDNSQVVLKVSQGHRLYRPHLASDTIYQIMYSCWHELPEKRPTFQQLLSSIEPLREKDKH

[3] = Half life in rat liver microsomes; type: ADME, Microsome
[4] = target: Cytochrome P450 2C9 (Homo sapiens, UniProt P11712); assay: Inhibition of CYP2C9 (unknown origin); type: ADME
[5] = target: Epidermal growth factor receptor (Homo sapiens, UniProt P00533, L858R/T790M); assay: Inhibition of human partial length EGFR L858R/T790M mutant (R669 to V1011 residues) expressed in mammalian expression system by competition binding assay based KinomeScan assay
How it was run: (§1)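 Competition binding against an immobilized active-site-directed ligand. Bound kinase is quantified by qPCR of its DNA tag. Kd values come from duplicate 11-point dose-response curves.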

[6] = system: CCRF-CEM; assay: cells; type: functional; details: Homo sapiens, 48 h
[7] = system: NCI-H322M; assay: cells; type: functional; details: Homo sapiens, 48 h
[8] = target: T1, Epidermal growth factor receptor (Homo sapiens, UniProt P00533, L858R); assay: Binding affinity to human partial length EGFR L858R mutant (R669 to V1011 residues) expressed in bacterial expression system by kinomescan assay
T1 sequence (P00533 25-1210 L858R limits assumed): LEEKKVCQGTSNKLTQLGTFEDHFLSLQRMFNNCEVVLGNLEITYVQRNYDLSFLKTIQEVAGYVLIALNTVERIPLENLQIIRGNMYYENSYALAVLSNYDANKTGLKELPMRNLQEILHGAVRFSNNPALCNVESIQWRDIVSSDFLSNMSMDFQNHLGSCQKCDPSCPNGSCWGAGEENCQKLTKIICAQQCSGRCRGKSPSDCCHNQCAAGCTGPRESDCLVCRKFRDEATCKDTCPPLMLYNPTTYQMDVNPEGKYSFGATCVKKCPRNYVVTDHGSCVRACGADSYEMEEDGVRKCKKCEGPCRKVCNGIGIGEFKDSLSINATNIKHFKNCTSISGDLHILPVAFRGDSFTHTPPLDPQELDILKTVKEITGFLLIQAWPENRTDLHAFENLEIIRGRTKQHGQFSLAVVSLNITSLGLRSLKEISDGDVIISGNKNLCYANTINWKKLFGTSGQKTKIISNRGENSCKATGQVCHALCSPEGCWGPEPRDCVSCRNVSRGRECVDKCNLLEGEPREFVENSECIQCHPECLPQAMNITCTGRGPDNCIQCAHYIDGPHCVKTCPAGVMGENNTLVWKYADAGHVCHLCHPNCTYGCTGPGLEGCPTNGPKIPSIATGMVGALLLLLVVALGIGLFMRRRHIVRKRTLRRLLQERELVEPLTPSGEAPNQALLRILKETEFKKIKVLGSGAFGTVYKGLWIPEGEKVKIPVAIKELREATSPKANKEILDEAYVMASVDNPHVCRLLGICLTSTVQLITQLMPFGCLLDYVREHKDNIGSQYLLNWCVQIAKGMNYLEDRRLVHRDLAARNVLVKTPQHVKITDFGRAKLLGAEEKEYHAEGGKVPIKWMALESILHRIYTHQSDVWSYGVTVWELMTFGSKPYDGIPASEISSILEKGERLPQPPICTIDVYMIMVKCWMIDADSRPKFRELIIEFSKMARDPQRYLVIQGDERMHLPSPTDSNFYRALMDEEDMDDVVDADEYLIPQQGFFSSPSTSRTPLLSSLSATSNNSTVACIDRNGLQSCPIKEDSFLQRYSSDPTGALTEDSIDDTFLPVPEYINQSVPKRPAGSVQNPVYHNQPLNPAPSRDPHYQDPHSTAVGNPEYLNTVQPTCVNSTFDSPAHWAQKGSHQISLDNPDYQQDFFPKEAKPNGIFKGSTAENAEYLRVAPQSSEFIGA
How it was run: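 Competition binding against an immobilized active-site-directed ligand; bound kinase quantified by qPCR of its DNA tag. Kd taken from duplicate 11-point dose-response curves.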

[9] = Half life in rat S9 fraction; type: ADME, subcellular
[10] = target: T1, Epidermal growth factor receptor; assay: Binding affinity to human partial length EGFR L858R mutant (R669 to V1011 residues) expressed in bacterial expression system under full equilibrating condition by scanKINETIC assay
How it was run: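 Binding kinetics are read from Kd values measured under four dose-response arms. Arm A is full equilibration. Arm B is equilibrate, then 3-fold dilution, then equilibrate. Arm C is partial equilibration. Arm D is predilution followed by full equilibration. Comparing the arms assesses reversibility of binding.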

[11] = target: Cytochrome P450 1A2 (Homo sapiens, UniProt P05177); assay: Inhibition of CYP1A2 (unknown origin); type: ADME
Chain of Cytochrome P450 1A2 (P05177 whole entry): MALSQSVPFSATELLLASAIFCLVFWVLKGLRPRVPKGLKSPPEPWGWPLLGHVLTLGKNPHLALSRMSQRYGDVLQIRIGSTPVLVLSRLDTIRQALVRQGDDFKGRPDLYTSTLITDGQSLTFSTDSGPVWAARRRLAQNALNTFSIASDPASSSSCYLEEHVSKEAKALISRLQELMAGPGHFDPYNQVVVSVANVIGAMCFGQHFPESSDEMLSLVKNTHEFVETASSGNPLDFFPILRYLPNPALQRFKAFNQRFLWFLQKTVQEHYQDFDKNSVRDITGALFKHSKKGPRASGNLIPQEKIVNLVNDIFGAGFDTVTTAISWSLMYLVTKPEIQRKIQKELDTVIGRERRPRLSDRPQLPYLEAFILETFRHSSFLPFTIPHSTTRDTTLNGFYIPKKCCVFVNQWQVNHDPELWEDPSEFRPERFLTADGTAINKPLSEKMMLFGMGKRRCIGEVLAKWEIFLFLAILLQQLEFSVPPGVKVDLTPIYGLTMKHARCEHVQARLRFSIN

[12] = system: MOLT-4; assay: cells; type: functional; details: Homo sapiens, MOLT-4, 48 h
[13] = target: Receptor tyrosine-protein kinase erbB-2 (Homo sapiens, UniProt P04626); assay: Inhibition of probe binding to HER2 (unknown origin) using rabbit reticulate lysate system after 1 hr by luminescence assay
How it was run: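 Homogeneous competition binding in rabbit reticulocyte lysate with kinase expressed in the lysate. IC50 taken from a ten-point dose-response curve; value is the average of triplicate experiments.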

[14] = target: Epidermal growth factor receptor (Homo sapiens, UniProt P00533, L861Q); assay: Binding affinity to human partial length EGFR L861Q mutant (R669 to V1011 residues) expressed in bacterial expression system by KinomeScan assay; how it was run: as §1
Chain of Epidermal growth factor receptor (Homo sapiens, UniProt P00533, L861Q) (P00533 25-1210 L861Q limits assumed): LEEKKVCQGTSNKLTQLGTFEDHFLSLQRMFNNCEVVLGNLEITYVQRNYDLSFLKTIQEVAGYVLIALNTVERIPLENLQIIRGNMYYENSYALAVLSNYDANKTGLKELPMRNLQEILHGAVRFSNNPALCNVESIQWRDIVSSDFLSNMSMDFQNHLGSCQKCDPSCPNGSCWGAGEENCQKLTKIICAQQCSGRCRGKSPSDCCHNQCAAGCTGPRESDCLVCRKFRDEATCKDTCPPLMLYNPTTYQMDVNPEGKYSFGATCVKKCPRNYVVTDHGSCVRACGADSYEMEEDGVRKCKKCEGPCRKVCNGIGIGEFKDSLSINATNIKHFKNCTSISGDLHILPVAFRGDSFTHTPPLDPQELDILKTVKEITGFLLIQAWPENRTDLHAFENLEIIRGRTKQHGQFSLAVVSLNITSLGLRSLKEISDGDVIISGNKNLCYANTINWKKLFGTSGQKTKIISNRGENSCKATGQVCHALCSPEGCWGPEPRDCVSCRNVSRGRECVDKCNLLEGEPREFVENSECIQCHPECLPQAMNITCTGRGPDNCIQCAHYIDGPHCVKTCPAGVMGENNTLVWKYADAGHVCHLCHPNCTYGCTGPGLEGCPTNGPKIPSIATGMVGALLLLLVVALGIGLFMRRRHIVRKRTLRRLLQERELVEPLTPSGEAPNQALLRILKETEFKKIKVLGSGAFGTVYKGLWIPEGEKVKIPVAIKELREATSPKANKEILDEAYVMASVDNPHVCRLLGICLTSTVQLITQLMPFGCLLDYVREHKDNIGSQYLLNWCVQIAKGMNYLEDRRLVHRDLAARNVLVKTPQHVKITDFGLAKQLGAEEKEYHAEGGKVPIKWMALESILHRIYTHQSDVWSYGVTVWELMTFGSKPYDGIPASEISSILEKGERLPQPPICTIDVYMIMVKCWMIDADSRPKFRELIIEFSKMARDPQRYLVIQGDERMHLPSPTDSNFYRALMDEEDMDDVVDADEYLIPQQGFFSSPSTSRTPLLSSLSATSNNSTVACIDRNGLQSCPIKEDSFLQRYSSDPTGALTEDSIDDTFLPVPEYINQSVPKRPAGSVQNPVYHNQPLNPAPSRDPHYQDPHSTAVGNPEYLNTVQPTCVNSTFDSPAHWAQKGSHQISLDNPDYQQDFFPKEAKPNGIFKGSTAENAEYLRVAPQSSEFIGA

[15] = target: Epidermal growth factor receptor (Homo sapiens, UniProt P00533, G719C); assay: Binding affinity to human partial length EGFR G719C mutant (R669 to V1011 residues) expressed in bacterial expression system by KinomeScan assay; how it was run: as §1
[16] = system: CCRF-CEM; assay: Therapeutic index, ratio of LC50 for human CCRF-CEM cells to GI50 for human CCRF-CEM cells; type: functional
How it was run: (§2)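 NCI-60 panel screen using five-dose response curves, each value an average of 2 experiments. […] The therapeutic index is calculated as LC50/GI50 for the same cell line.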

[17] = target: Epidermal growth factor receptor (Homo sapiens, UniProt P00533, L747-S752DEL/P753S); assay: Binding affinity to human partial length EGFR L747-S752del/P753S mutant expressed in bacterial expression system by KinomeScan assay; how it was run: as §1
[18] = Half life in human S9 fraction; type: ADME, subcellular
[19] = system: A549; assay: Cytotoxicity against human A549 cells assessed as reduction in measured protein incubated for 48 hrs by SRB assay; type: functional; details: A549, 48 h, read-out: LC50 (the source's name)
How it was run: (§3)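 Tested in the NCI-60 panel with a five-dose response curve, each value the mean of 2 experiments.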

[20] = target: Epidermal growth factor receptor (Homo sapiens, UniProt P00533, S752-I759DEL); assay: Binding affinity to human partial length EGFR S752-I759 deletion mutant expressed in bacterial expression system by KinomeScan assay; how it was run: as §1
[21] = system: NCI-H322M; assay: Therapeutic index, ratio of LC50 for human NCI-H322M cells to GI50 for human NCI-H322M cells; type: functional; how it was run: as §2
[22] = target: Tyrosine-protein kinase ITK/TSK (Homo sapiens) (UniProt Q08881); assay: Inhibition of probe binding to ITK (unknown origin) using rabbit reticulate lysate system at 250 nM after 1 hr by luminescence assay relative to control
[23] = target: Tyrosine-protein kinase Tec (Homo sapiens) (UniProt P42680); assay: Inhibition of probe binding to TEC (unknown origin) using rabbit reticulate lysate system at 250 nM after 1 hr by luminescence assay relative to control
[24] = target: Epidermal growth factor receptor (Homo sapiens, UniProt P00533, A750P/L747-E749DEL); assay: Binding affinity to human partial length EGFR L747-E749del/A750P mutant expressed in bacterial expression system by KinomeScan assay; how it was run: as §1
[25] = system: NCI-H460; assay: Therapeutic index, ratio of LC50 for human NCI-H460 cells to GI50 for human NCI-H460 cells; type: functional
How it was run: (§4)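 NCI-60 panel cell growth assay. Five-point dose-response curves; each value is the average of 2 experiments. […] Therapeutic index is calculated as LC50/GI50.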

[26] = target: Cytochrome P450 3A4 (Homo sapiens, UniProt P08684); assay: Inhibition of CYP3A4 (unknown origin); type: ADME
Chain of Cytochrome P450 3A4 (P08684 whole entry): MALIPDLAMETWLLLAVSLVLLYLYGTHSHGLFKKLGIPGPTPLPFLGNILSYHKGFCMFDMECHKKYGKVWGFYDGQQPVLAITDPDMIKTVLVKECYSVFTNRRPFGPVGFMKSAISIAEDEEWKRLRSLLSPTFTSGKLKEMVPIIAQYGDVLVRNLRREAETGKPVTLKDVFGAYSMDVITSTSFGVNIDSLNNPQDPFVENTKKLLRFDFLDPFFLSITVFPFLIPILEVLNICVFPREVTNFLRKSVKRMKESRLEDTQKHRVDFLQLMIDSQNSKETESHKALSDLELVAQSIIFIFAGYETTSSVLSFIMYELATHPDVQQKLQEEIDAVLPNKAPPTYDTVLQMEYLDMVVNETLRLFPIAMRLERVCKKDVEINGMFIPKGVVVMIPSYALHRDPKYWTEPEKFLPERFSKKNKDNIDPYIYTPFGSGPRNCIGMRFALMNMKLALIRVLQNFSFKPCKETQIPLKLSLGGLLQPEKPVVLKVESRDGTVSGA

[27] = system: CCRF-CEM; assay: Cytotoxicity against human CCRF-CEM cells assessed as reduction in measured protein incubated for 48 hrs by SRB assay; type: functional; details: read-out: LC50 (the source's name); how it was run: as §3
[28] = target: Epidermal growth factor receptor (Homo sapiens, UniProt P00533, G719S); assay: Binding affinity to human partial length EGFR G719S mutant (R669 to V1011 residues) expressed in bacterial expression system by KinomeScan assay; how it was run: as §1
[29] = Half life in rat hepatocytes; type: ADME, cell-based, Hepatocyte
[30] = system: A549; assay: Therapeutic index, ratio of LC50 for human A549 cells to GI50 for human A549 cells; type: functional; how it was run: as §4
[31] = target: Tyrosine-protein kinase BTK (Homo sapiens) (UniProt Q06187); assay: Inhibition of probe binding to BTK (unknown origin) using rabbit reticulate lysate system at 250 nM after 1 hr by luminescence assay relative to control
Chain of Tyrosine-protein kinase BTK (Homo sapiens) (Q06187 whole entry): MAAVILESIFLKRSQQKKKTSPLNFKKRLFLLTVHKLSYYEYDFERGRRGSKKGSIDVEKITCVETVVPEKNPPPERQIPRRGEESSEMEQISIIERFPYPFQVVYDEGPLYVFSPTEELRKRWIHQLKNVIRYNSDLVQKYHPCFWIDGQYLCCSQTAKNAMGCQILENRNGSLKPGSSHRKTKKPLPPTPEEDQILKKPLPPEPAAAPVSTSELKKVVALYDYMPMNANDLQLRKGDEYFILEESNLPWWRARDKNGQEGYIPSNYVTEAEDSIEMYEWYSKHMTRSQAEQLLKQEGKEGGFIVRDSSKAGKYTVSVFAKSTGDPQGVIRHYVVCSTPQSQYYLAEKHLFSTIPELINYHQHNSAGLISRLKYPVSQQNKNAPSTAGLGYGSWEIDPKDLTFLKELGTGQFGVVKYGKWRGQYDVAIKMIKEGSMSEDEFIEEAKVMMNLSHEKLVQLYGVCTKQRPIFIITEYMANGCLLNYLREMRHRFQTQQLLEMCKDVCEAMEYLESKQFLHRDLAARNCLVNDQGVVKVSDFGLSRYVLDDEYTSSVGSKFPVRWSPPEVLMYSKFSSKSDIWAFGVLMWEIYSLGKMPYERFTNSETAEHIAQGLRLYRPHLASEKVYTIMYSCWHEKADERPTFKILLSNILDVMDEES

[32] = target: T1, Epidermal growth factor receptor

CCOc1cc2ncc(C#N)c(Nc3ccc(OCc4cccc(F)c4)c(Cl)c3)c2cc1NC(=O)CC1CCSS1 (configuration not stated)
Ratio IC50 [1]: 14.7
inhibition [2]: 10%
half-life [3]: 57.3 min
IC50 [4]: > 50 µM
Kd [5]: 10 µM
GI50 [6]: 150 nM
GI50 [7]: 600 nM
Kd [8]: 9.6 nM
half-life [9]: > 60 min
Kd [10]: 9.6 nM
IC50 [11]: > 50 µM
GI50 [12]: 160 nM
IC50 [13]: 160 nM
Kd [14]: 4.8 nM
Kd [15]: 5.7 nM
TI [16]: >166
Kd [17]: 12 nM
half-life [18]: 60 min
CC50 [19]: 3.4 µM
Kd [20]: 10 nM
TI [21]: >41.5
inhibition [22]: 0%
inhibition [23]: 20%
Kd [24]: 7.9 nM
TI [25]: 4.1
IC50 [26]: > 50 µM
CC50 [27]: > 25 µM
Kd [28]: 14 nM
half-life [29]: 53.6 min
TI [30]: 6.2
inhibition [31]: 0%
IC50 [32]: 10.9 to 11 nM

From ChEMBL document CHEMBL4387720, “Lead generation of 1,2-dithiolanes as exon 19 and exon 21 mutant EGFR tyrosine kinase inhibitors” (Bioorg Med Chem Lett, 2019)
